# Measurements from ChEMBL document CHEMBL3259541, “Synthesis and biological evaluation of antimetastatic agents predicated upon dihydromotuporamine C and its carbocyclic derivatives” (J Med Chem, 2014).
# Activity calls are given as the source filed them. The rule behind the calls is not given here.
# What was measured:
# [1] = tested on: L3.6pl; test: Antimetastatic activity against human L3.6PL cells injected into pancreas of immune-compromised mouse assessed as liver micrometastasis at 2.66 mg/kg,ip 5 days per week for 2 weeks after 7 days of tumor cells inoculation by microscopically; format: functional, organism-based; design: dose 2.66 mg/kg
# How it was run: (§1)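 Nu/nu mice engrafted with human L3.6pl pancreatic tumor cells; vehicle or compound given ip 5 days/week for 2 weeks (10 injections; 2.50 mg/kg for one agent, 2.66 mg/kg equimolar for the other), n=7 per group. Livers collected at termination; micrometastasis incidence and size scored macroscopically and on sections by H&E, human Ki67 and human cytokeratin-18 immunohistochemistry.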
# [2] = tested on: L3.6pl; test: Antimigratory activity against human L3.6PL cells assessed as cell migration inhibition after 48 hrs incubation by wound healing assay in presence of 250 uM aminoguanidine treated 24 hrs prior compound addition; format: functional, cell-based
# [3] = tested on: L3.6pl; test: Effect on intracellular ceramide population in human L3.6PL cells assessed as sphingomyelin N20:0 level measured as contribution to total ceramide population at 0.6 uM after 48 hrs incubation by mass spectrometry analysis (reference value: 1.1%); format: functional
# [4] = tested on: L3.6pl; test: Antimetastatic activity against human L3.6PL cells injected into pancreas of immune-compromised mouse assessed as liver micrometastasis at 2.66 mg/kg,ip 5 days per week for 2 weeks after 7 days of tumor cells inoculation by human Ki67 immunohistochemical staining
# [5] = tested on: L3.6pl; test: Effect on intracellular ceramide population in human L3.6PL cells assessed as sphingomyelin N16:0 level measured per mg of protein at 0.6 uM after 48 hrs incubation by mass spectrometry analysis (reference value: 3.21 +/- 0.90 nmol); format: functional
# [6] = tested on: L3.6pl; test: Effect on intracellular ceramide population in human L3.6PL cells assessed as sphingomyelin N21:0 level measured per mg of protein at 0.6 uM after 48 hrs incubation by mass spectrometry analysis (reference value: 0.03 +/- 0.01 nmol); format: functional
# [7] = tested on: L3.6pl; test: Effect on intracellular ceramide population in human L3.6PL cells assessed as sphingomyelin N18:0 level measured per mg of protein at 0.6 uM after 48 hrs incubation by mass spectrometry analysis (reference value: 0.38 +/- 0.11 nmol); format: functional
# [8] = tested on: Mus musculus; test: Toxicity in immune-compromised mouse assessed as adverse event at 2.66 mg/kg,ip 5 days per week for 2 weeks; format: organism-based; design: dose 2.66 mg/kg; details: in vivo
# [9] = tested on: L3.6pl; test: Antimetastatic activity against human L3.6PL cells injected into pancreas of immune-compromised mouse assessed as liver micrometastasis at 2.66 mg/kg,ip 5 days per week for 2 weeks after 7 days of tumor cells inoculation by Hematoxylin and eosin staining
# [10] = tested on: L3.6pl; test: Effect on intracellular ceramide population in human L3.6PL cells assessed as sphingomyelin N22:2 level measured per mg of protein at 0.6 uM after 48 hrs incubation by mass spectrometry analysis (reference value: 0.02 +/- 0.00 nmol); format: functional
# [11] = tested on: L3.6pl; test: Effect on intracellular ceramide population in human L3.6PL cells assessed as ceramide N22:1 level measured as contribution to total ceramide population at 0.6 uM after 48 hrs incubation by mass spectrometry analysis relative to untreated control
# [12] = tested on: L3.6pl; test: Antimetastatic activity against human L3.6PL cells injected into pancreas of immune-compromised mouse assessed as liver micrometastasis at 2.5 mg/kg,ip 5 days per week for 2 weeks after 7 days of tumor cells inoculation by microscopically; format: functional, organism-based; design: dose 2.5 mg/kg; how it was run: as §1
# [13] = tested on: L3.6pl; test: Antimetastatic activity against human L3.6PL cells injected into pancreas of immune-compromised mouse assessed as liver micrometastasis at 2.5 mg/kg,ip 5 days per week for 2 weeks after 7 days of tumor cells inoculation by Hematoxylin and eosin staining
# [14] = tested on: Mus musculus; test: Toxicity in immune-compromised mouse assessed as adverse event at 2.5 mg/kg,ip 5 days per week for 2 weeks; format: organism-based; design: dose 2.5 mg/kg; details: in vivo
# [15] = tested on: L3.6pl; test: Antimetastatic activity against human L3.6PL cells injected into pancreas of immune-compromised mouse assessed as liver micrometastasis at 2.5 mg/kg,ip 5 days per week for 2 weeks after 7 days of tumor cells inoculation by human Ki67 immunohistochemical staining
# [16] = Toxicity in immune-compromised mouse compound treated ip 5 days per week for 2 weeks; format: organism-based; details: in vivo
SMILES,Activity [1],inhibition [2],Activity [3] [%],Activity [4],Activity [5] [nmol],Activity [6] [nmol],Activity [7] [nmol],Activity [8],Activity [9],Activity [10] [nmol],fold change (FC) [11],Activity [12],Activity [13],Activity [14],Activity [15],MTD at 2 weeks [16] [mg/kg]
Cl.NCCCNCCCNCC1CCCCCCCCCCCCCC1,Active,Dose-dependent effect,1.5,Active,4.36,0.04,0.54,Non-toxic,Active,0.03,,,,,,
Cl.NCCCNCCCN1CCCCCCCCCCCCCC1,,,0.6,,4.01,0.04,0.47,,,0.02,2.8,inactive,inactive,Non-toxic,inactive,2.5
